Source: ChEMBL document CHEMBL2331535, “Discovery and Biological Profiling of Potent and Selective mTOR Inhibitor GDC-0349” (ACS Med Chem Lett, 2013)
Activity calls are given as the source filed them. The calls are words filed in the database; no cut-off is given here.

Experiments:
Cytochrome P450 3A4 = Cytochrome P450 3A4 (Homo sapiens, UniProt P08684); assay: Time-dependent inhibition of CYP3A4 in human liver microsome using midazolam as substrate by TDI shift assay; format: ADME, microsomes
Method in brief: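 CYP3A4 time-dependent inhibition shift assay in human liver microsomes with NADPH cofactor and midazolam as probe substrate. The compound was preincubated for 30 min and compared with no preincubation. A left shift of the CYP activity curve after preincubation designates the compound TDI positive.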

PC-3 [1] = assay: Antiproliferative activity against PTEN-null human PC3 cells; format: functional, cell-based
Method in brief: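 PC3 prostate cancer cells (PTEN loss, PI3K-AKT-mTOR pathway activated) used for the antiproliferation assay. Activity is expressed as EC50 in nM.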

[2] = Antitumor activity against PI3K-mutant human MCF7-neo/Her2 cells xenografted in po dosed NCR nude mouse assessed as tumor growth inhibition at maximum tolerated dose administered qd for 14-21 days; format: functional
Method in brief: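 Athymic mice bearing MCF7-neo/Her2 breast tumour xenografts (PI3K-mutant) were given the drug orally once daily at 10, 20, 30, 40, 50, 60, 70 or 80 mg/kg, with a vehicle (0 mg/kg) group. Read-out was tumour growth inhibition across the dose range, with body weight change also tracked.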

Mus musculus [3] = assay: Toxicity in NCR nude mouse xenografted with human PI3K-mutant MCF7-neo/Her2 cells assessed as body weight changes up to 80 mg/kg, po qd for 14-21 days; format: organism-based; design: dose 80 mg/kg, route oral; conditions: in vivo
Method in brief: (§1)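 MCF7-neo/Her2 (PI3K-mutant) breast cancer xenografts in athymic mice. Compound given orally once daily at 10, 20, 30, 40, 50, 60, 70 and 80 mg/kg QD, with a vehicle group (0 mg/kg). Tumor growth inhibition was tracked, and body weight change was monitored up to the highest dose.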

Homo sapiens [4] = assay: Antitumor activity against PI3K-mutant human MCF7-neo/Her2 cells xenografted in po dosed NCR nude mouse assessed as tumor growth inhibition administered qd for 14-21 days; format: functional, organism-based; method in brief: as §1
786-0 = assay: Antitumor activity against VHL mutant human 786-0 cells xenografted in po dosed nu/nu mouse assessed as tumor growth inhibition administered qd for 14-21 days; format: functional, organism-based
Homo sapiens [5] = assay: Decrease in phosphorylation of Akt at Ser473 in PI3K-mutant human MCF7-neo/Her2 cells xenografted in NCR nude mouse at 25 to 100 mg/kg, po; format: functional, organism-based
Homo sapiens [6] = assay: Decrease in phosphorylated 4-EBP1 level in PI3K-mutant human MCF7-neo/Her2 cells xenografted in NCR nude mouse at 25 to 100 mg/kg, po; format: functional, organism-based
Homo sapiens [7] = assay: Antitumor activity against PI3K-mutant human MCF7-neo/Her2 cells xenografted in po dosed NCR nude mouse assessed as tumor growth inhibition administered once daily for 14-21 days
A549 [8] = assay: Antitumor activity against KRas mutant, LKB1 deficient human A549 cells xenografted in po dosed mouse assessed as delay in tumor growth administered qd in presence of MEK inhibitor, GDC-0973; format: functional, organism-based
A549 [9] = assay: Antitumor activity against KRas mutant, LKB1 deficient human A549 cells xenografted in mouse assessed as tumor growth inhibition at 5 to 30 mg/kg, po qd; format: functional, organism-based
PC-3 [10] = assay: Antitumor activity against PTEN-null human PC3 cells xenografted in po dosed NCR nude mouse assessed as tumor growth inhibition administered qd for 14-21 days; format: functional, organism-based
Plasma [11] = assay: Free plasma clearance in rat; format: ADME, cell-free
Plasma [12] = assay: Free plasma clearance in mouse; format: ADME, cell-free
[13] = In vivo clearance in mouse; format: ADME, organism-based
[14] = Dissociation constant, pKa of the compound; format: physicochemical
Mus musculus [15] = assay: Toxicity in po dosed mouse xenografted with KRas mutant, LKB1 deficient human A549 cells assessed as body weight changes administered qd in presence of MEK inhibitor, GDC-0973; format: organism-based; conditions: in vivo

Sequence of Cytochrome P450 3A4 (P08684 whole entry): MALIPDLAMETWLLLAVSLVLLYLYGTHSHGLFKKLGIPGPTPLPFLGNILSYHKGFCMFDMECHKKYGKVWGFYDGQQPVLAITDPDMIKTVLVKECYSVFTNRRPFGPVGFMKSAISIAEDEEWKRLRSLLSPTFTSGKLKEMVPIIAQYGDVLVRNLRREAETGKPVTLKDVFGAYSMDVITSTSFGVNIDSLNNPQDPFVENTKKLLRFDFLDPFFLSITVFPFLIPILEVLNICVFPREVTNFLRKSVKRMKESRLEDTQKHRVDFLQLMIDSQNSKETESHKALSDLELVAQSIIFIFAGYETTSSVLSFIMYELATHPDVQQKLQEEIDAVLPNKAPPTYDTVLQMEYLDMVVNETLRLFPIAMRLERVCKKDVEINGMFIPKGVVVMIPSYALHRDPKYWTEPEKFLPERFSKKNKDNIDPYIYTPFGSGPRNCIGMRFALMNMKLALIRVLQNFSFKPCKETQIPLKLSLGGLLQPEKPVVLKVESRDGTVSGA

Compound: CCNC(=O)Nc1ccc(-c2nc3c(c(N4CCOC[C@@H]4C)n2)CCN(c2ccnc(C)n2)C3)cc1
- IC50 (Cytochrome P450 3A4): 3.3 µM

Compound: CCNC(=O)Nc1ccc(-c2nc3c(c(N4CCOC[C@@H]4C)n2)CCN(c2cc(C)ncn2)C3)cc1
- IC50 (Cytochrome P450 3A4): 8.4 µM

Compound: O=c1cccc(Nc2ccc(-c3nc4c(c(N5CCOCC5)n3)CCN(c3ncccn3)C4)cc2)[nH]1
- EC50 (PC-3 [1]): 1300 nM

Compound: CCNC(=O)Nc1ccc(-c2nc3c(c(N4CCOC[C@@H]4C)n2)CCN(C2COC2)C3)cc1.CS(=O)(=O)O
- TGI [2]: 99%
- Activity (Mus musculus [3]): < 10%

Compound: C[C@H]1COCCN1c1nc(-c2ccc(Nc3nn(C)c(=O)[nH]3)cc2)nc2c1CCN(c1ncccn1)C2
- EC50 (PC-3 [1]): 139 nM

Compound: CCNC(=O)Nc1ccc(-c2nc3c(c(N4CCOCC4)n2)CCN(c2ncccn2)C3)cc1
- EC50 (PC-3 [1]): 310 nM

Compound: CCNC(=O)Nc1ccc(-c2nc3c(c(N4CCOC[C@@H]4C)n2)CCN(C2COC2)C3)cc1
- inhibition (Homo sapiens [4]): Dose-dependent effect
- TGI (786-0): Active
- inhibition (Homo sapiens [5]): Active
- inhibition (Homo sapiens [6]): Active
- TGI (Homo sapiens [7]): Active
- TGI (A549 [8]): Active
- TGI (A549 [9]): Active
- TGI (PC-3 [10]): Active

Compound: CCNC(=O)Nc1ccc(-c2nc3c(c(N4CCOC[C@@H]4C)n2)CCN(c2ncccn2)C3)cc1
- CL free (Plasma [11]): 1538 mL/min/kg
- CL free (Plasma [12]): 1818 mL/min/kg
- EC50 (PC-3 [1]): 147 nM

Compound: CCNC(=O)Nc1ccc(-c2nc3c(c(N4CCOC[C@@H]4C)n2)CCN(c2ncc(F)cn2)C3)cc1
- IC50 (Cytochrome P450 3A4): 1.4 µM

Compound: CCNC(=O)Nc1ccc(-c2nc3c(c(N4CCOC[C@@H]4C)n2)CCN(c2nccn2C)C3)cc1
- IC50 (Cytochrome P450 3A4): > 10 µM

Compound: C[C@H]1COCCN1c1nc(-c2ccc(Nc3nccc(=O)[nH]3)cc2)nc2c1CCN(c1ncccn1)C2
- EC50 (PC-3 [1]): 25 nM
- clearance [13]: 78 mL/min/kg

Compound: CCNC(=O)Nc1ccc(-c2nc3c(c(N4CCOC[C@@H]4C)n2)CCN(C2COC2)C3)cc1 [RG-7603]
- pKa [14]: 5
- Activity (Mus musculus [15]): Non-toxic
- CL free (Plasma [11]): 171 mL/min/kg
- CL free (Plasma [12]): 100 mL/min/kg

Compound: O=C(NCCF)Nc1ccc(-c2nc3c(c(N4CCOCC4)n2)CCN(c2ncccn2)C3)cc1
- EC50 (PC-3 [1]): 58 nM

Compound: CCNC(=O)Nc1ccc(-c2nc3c(c(N4CCOC[C@@H]4C)n2)CCN(C(C)C)C3)cc1
- IC50 (Cytochrome P450 3A4): > 10 µM
- pKa [14]: 7.6

Compound: CCNc1c(Nc2ccc(-c3nc4c(c(N5CCOC[C@@H]5C)n3)CCN(c3ncccn3)C4)cc2)c(=O)c1=O
- EC50 (PC-3 [1]): 667 nM

Compound: CS(=O)(=O)N1CCN(Cc2cc3nc(-c4cccc5[nH]ncc45)nc(N4CCOCC4)c3s2)CC1 [PICTILISIB]
- TGI (A549 [8]): Active
- TGI (A549 [9]): Active
- Activity (Mus musculus [15]): Non-toxic
